{"source": "paper PMC2219267", "about": "(The Journal of General Physiology, 1996)", "key": {"[1]": {"target": "T1, band 3 (Homo sapiens, UniProt P02730)", "T1 sequence (P02730 1-911)": "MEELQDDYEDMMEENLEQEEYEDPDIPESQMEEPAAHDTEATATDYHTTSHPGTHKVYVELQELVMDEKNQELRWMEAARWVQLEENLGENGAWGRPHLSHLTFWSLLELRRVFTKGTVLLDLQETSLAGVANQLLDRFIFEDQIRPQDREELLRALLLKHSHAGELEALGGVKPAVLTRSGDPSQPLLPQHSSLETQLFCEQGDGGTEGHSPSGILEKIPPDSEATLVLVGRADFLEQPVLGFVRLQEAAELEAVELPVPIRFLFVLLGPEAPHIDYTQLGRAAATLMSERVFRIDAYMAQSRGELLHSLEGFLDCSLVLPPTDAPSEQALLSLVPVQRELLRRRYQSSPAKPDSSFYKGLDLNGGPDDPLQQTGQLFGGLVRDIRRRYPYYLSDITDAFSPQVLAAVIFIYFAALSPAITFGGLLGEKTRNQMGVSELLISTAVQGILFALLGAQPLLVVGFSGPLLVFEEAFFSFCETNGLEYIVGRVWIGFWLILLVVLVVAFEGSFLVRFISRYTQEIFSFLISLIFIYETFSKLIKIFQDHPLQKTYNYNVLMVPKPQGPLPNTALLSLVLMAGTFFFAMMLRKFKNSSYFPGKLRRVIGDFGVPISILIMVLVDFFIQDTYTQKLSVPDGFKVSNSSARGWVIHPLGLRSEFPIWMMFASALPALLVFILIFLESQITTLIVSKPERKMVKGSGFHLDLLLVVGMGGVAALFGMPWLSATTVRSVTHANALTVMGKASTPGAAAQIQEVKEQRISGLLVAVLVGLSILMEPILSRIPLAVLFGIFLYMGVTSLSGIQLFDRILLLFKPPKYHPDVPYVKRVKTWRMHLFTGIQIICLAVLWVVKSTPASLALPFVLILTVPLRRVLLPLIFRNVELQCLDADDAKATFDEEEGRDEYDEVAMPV", "assay": "36Cl exchange flux inhibition in red blood cells, Dixon plots", "assay_type": "cell-based"}, "[2]": {"target": "T1, band 3", "assay": "125I iodide influx into red blood cells", "assay_type": "cell-based", "outline": "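Heparinised human blood was washed three times in 150 KH (150 mM KCl, 24 mM sucrose, 20 mM Hepes, pH 7.2 at 0°C), with white cells aspirated, then held at 50% hematocrit. DIDS-treated cells received a 2 mM DIDS stock. Media mixed sucrose, KCl and KI with 5 mM buffer. Above pHo 11, cells were nystatin-loaded to 300 mM Cl-, and CAPS-buffered media were used.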"}}, "data": [{"smiles": "O=S(=O)(O)CCCNC1CCCCC1", "note": "[CAPS, 3-[cyclohexylamino]-l-propanesulfonic acid]", "values": [{"measurement": "effect of buffer on anion transport or on KoI", "setting": "[1]; pHo ~12, compared with data obtained without buffer", "result": "does not show any inhibitory effects"}]}, {"smiles": "O=S(=O)(O)c1cc(N=C=S)ccc1C=Cc1ccc(N=C=S)cc1S(=O)(=O)O", "note": "[DIDS, 4,4'-diisothiocyano-stilbene-2,2'-disulfonate]", "values": [{"measurement": "I- influx in DIDS-treated cells as % of value in control cells", "setting": "[2]; all pH except 11.5", "result": "less than 10%"}, {"measurement": "DIDS-insensitive I- flux as % of control flux", "setting": "[2]; pH 11.5, very scattered values", "result": "up to 25%"}]}, {"smiles": "O=C(O)CC(O)(CC(=O)O)C(=O)O", "note": "[citrate]", "values": [{"measurement": "type of inhibition of Cl- flux (Lineweaver-Burk plot)", "setting": "[1]; 24 mM citrate, pHo 6.8, sucrose replacing Cl-", "result": "mixed inhibition"}, {"measurement": "y intercept of Dixon slope vs 1/[Clo] (citrate)", "setting": "[1]; pHo 6.8", "result": "0.00017 kg Hb·s·mmol-1·mM-1"}, {"measurement": "y intercept of Dixon slope vs 1/[Clo] (citrate)", "setting": "[1]; pHo 8.0", "result": "0.0001 kg Hb·s·mmol-1·mM-1"}]}]}
